Measurements from ChEMBL document CHEMBL1132569.

Columns and labels:
[1] = target: T1, Muscarinic acetylcholine receptor M1 (Homo sapiens) (UniProt P11229); assay: Binding affinity at the unliganded human muscarinic acetylcholine receptor M1 was estimated as log affinity (log1/M)
T1 sequence (whole entry): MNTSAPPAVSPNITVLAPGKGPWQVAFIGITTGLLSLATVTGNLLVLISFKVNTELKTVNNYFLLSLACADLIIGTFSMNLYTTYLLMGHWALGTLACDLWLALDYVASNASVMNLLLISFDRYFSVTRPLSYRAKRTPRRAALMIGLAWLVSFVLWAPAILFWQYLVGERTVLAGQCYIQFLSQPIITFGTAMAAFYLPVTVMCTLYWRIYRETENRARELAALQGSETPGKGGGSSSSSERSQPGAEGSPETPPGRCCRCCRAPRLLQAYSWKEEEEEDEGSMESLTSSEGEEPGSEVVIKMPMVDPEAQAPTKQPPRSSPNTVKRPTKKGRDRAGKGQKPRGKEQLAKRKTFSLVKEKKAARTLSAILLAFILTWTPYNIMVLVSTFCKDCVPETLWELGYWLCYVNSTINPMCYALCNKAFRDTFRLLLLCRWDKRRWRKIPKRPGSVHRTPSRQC
Procedure, shortened: (§1)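 Equilibrium runs were ≥2 h with 2 × 10⁻⁴ M GTP and 0.1–0.7 nM ³H-NMS. Nonspecific binding was defined with 10⁻⁶ M QNB, and bound ligand was filtered and counted. Log affinities came from semiquantitative plus off-rate, quantitative equilibrium, or nonequilibrium assays, fitted by nonlinear least squares to the allosteric ternary complex model.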

[2] = target: Muscarinic acetylcholine receptor M3 (Homo sapiens) (UniProt P20309); assay: Cooperativity with acetylcholine at human muscarinic acetylcholine receptor M3
Sequence of Muscarinic acetylcholine receptor M3 (Homo sapiens) (P20309 whole entry, looked up): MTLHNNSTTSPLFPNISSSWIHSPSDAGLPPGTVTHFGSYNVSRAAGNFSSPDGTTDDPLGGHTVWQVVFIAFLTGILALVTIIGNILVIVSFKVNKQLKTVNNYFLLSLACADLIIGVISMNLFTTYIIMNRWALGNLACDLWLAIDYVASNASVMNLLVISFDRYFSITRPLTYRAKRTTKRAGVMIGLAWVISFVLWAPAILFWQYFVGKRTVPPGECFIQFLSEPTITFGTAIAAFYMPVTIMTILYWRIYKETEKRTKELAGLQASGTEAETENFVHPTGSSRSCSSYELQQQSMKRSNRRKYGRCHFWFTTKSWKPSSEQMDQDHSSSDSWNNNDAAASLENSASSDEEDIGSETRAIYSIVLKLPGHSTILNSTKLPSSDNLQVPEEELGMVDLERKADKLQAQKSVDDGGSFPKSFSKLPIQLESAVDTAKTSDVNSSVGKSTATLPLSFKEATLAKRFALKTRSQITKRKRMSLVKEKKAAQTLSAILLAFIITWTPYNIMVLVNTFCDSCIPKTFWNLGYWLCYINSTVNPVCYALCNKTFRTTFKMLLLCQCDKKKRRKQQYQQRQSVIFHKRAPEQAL
Procedure, shortened: (§2)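 Equilibrium ³H-NMS binding in CHO membranes expressing human m1–m5 receptors was measured with and without ACh, alone and with three agent concentrations. Data were converted to affinity ratios, meaning apparent primary-ligand affinity with agent divided by affinity without it.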

[3] = target: T2, Muscarinic acetylcholine receptor M2 (Homo sapiens) (UniProt P08172); assay: Cooperativity with NMS at human muscarinic acetylcholine receptor M2; procedure, shortened: as §2
T2 sequence (whole entry): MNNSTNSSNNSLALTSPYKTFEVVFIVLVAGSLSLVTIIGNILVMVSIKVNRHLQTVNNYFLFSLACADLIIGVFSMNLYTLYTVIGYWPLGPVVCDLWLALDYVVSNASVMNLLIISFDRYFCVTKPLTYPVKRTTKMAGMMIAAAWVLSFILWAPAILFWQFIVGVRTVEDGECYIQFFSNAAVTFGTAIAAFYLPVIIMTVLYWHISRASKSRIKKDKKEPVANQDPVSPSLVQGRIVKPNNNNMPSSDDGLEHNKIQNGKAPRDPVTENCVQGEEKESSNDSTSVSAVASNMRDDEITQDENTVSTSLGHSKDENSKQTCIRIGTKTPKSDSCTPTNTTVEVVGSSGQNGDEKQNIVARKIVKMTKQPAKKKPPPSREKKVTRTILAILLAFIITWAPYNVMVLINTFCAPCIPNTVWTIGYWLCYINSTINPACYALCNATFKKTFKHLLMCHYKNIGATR

[4] = target: T1, Muscarinic acetylcholine receptor M1 (Homo sapiens); assay: Cooperativity with acetylcholine at human muscarinic acetylcholine receptor M1; procedure, shortened: as §2
[5] = target: T3, Muscarinic acetylcholine receptor M4 (Homo sapiens) (UniProt P08173); assay: Binding affinity at the unliganded human muscarinic acetylcholine receptor M4 was estimated as log affinity (log1/M); procedure, shortened: as §1
T3 sequence (whole entry): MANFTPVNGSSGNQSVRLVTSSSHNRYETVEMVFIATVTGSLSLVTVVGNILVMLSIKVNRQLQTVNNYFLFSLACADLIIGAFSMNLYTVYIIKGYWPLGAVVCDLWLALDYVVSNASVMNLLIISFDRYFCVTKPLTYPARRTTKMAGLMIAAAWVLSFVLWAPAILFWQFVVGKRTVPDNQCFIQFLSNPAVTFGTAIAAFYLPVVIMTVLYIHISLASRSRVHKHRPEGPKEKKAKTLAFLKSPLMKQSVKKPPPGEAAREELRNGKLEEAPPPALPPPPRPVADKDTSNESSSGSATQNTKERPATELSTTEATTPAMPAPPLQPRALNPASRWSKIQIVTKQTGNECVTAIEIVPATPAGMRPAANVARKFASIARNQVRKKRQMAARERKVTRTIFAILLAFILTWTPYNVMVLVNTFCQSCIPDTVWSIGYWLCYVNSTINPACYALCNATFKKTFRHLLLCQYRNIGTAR

[6] = target: T3, Muscarinic acetylcholine receptor M4 (Homo sapiens); assay: Cooperativity with NMS at human muscarinic acetylcholine receptor M4; procedure, shortened: as §2
[7] = target: T1, Muscarinic acetylcholine receptor M1 (Homo sapiens); assay: Binding affinity at the NMS liganded human muscarinic acetylcholine receptor M1 was estimated as log affinity (log1/M); procedure, shortened: as §1
[8] = target: Muscarinic acetylcholine receptor M3 (Homo sapiens) (UniProt P20309); assay: Cooperativity with NMS at human muscarinic acetylcholine receptor M3; procedure, shortened: as §2
[9] = target: T3, Muscarinic acetylcholine receptor M4 (Homo sapiens); assay: Cooperativity with acetylcholine at human muscarinic acetylcholine receptor M4; procedure, shortened: as §2
[10] = target: Muscarinic acetylcholine receptor M3 (Homo sapiens) (UniProt P20309); assay: Binding affinity at the unliganded human muscarinic acetylcholine receptor M3 was estimated as log affinity (log1/M); procedure, shortened: as §1
[11] = target: T2, Muscarinic acetylcholine receptor M2 (Homo sapiens); assay: Binding affinity at the NMS liganded human muscarinic acetylcholine receptor M2 was estimated as log affinity (log1/M); procedure, shortened: as §1
[12] = target: T1, Muscarinic acetylcholine receptor M1 (Homo sapiens); assay: Cooperativity with NMS at human muscarinic acetylcholine receptor M1; procedure, shortened: as §2
[13] = target: Muscarinic acetylcholine receptor M3 (Homo sapiens) (UniProt P20309); assay: Binding affinity at the NMS liganded human muscarinic acetylcholine receptor M3 was estimated as log affinity (log1/M); procedure, shortened: as §1
[14] = target: T2, Muscarinic acetylcholine receptor M2 (Homo sapiens); assay: Cooperativity with acetylcholine at human muscarinic acetylcholine receptor M2; procedure, shortened: as §2
[15] = target: T3, Muscarinic acetylcholine receptor M4 (Homo sapiens); assay: Binding affinity at the NMS liganded human muscarinic acetylcholine receptor M4 was estimated as log affinity (log1/M); procedure, shortened: as §1
[16] = target: T2, Muscarinic acetylcholine receptor M2 (Homo sapiens); assay: Binding affinity at the unliganded human muscarinic acetylcholine receptor M2 was estimated as log affinity (log1/M); procedure, shortened: as §1

In the case of `C=CC[N+]12CC[C@@]34c5ccccc5N5C(=O)C[C@@H]6OCC=C(C1)[C@H](C[C@@H]32)[C@@H]6[C@H]54` (stereo not given in full), the Affinity [1] is reported as 4.7, the Cooperativity [2] is reported as < 0.2 and the Cooperativity [3] is reported as > 2. The Cooperativity [4] was < 0.2, the Affinity [5] was 5 and the Cooperativity [6] was 1.19. It also gave an Affinity [7] of 4.7, a Cooperativity [8] of 1.19 and a Cooperativity [9] of 0.8. The Affinity [10] was 4.6, the Affinity [11] was 5.9 and the Cooperativity [12] was 1.19. The Affinity [13] was 4.6, the Cooperativity [14] was < 0.2 and the Affinity [15] was 5. The Affinity [16] was 5.3.

In the case of `O=C1C[C@@H]2OCC=C3C[N+]4(Cc5ccc6ccccc6c5)CC[C@]56c7ccccc7N1[C@H]5[C@H]2[C@H]3C[C@@H]64` (stereo not given in full), the Affinity [1] is reported as < 5.3, the Cooperativity [2] is reported as 0.8 and the Cooperativity [3] is reported as > 2. For the same compound, the Cooperativity [4] was 0.8, the Affinity [5] was < 5.6 and the Cooperativity [6] was 2. For the same compound, the Affinity [7] was 5.5, the Cooperativity [8] was 2 and the Cooperativity [9] was 0.8. The Affinity [10] was < 5.8, the Affinity [11] was 6.1 and the Cooperativity [12] was 2. For the same compound, the Affinity [13] was 6, the Cooperativity [14] was < 0.2 and the Affinity [15] was 5.9. The Affinity [16] was 5.5.

With `O=C1C[C@@H]2OCC=C3C[N+]4(CC5CCCCC5)CC[C@]56c7ccccc7N1[C@H]5[C@H]2[C@H]3C[C@@H]64` (stereo not given in full) the Affinity [1] was < 4.6, the Cooperativity [2] was < 0.2 and the Cooperativity [3] was > 2. The Cooperativity [4] was < 0.2, the Affinity [5] was 4.5 and the Cooperativity [6] was 2. The Affinity [7] was 4.8, the Cooperativity [8] was 2 and the Cooperativity [9] was < 0.2. The Affinity [10] was 4, the Affinity [11] was 5.5 and the Cooperativity [12] was 2. For the same compound, the Affinity [13] was 4.1, the Cooperativity [14] was < 0.2 and the Affinity [15] was 4.8. For the same compound, the Affinity [16] was < 4.9.

`O=C1C[C@@H]2OCC=C3C[N+]4([O-])CC[C@]56c7ccccc7N1[C@H]5[C@H]2[C@H]3C[C@@H]64` (stereo not given in full) was tested, and the Affinity [1] was < 3.6, the Cooperativity [2] was 0.8 and the Cooperativity [3] was > 2. For the same compound, the Cooperativity [4] was 0.8, the Affinity [5] was < 3.8 and the Cooperativity [6] was 2. It also gave an Affinity [7] of 3.8, a Cooperativity [8] of 2 and a Cooperativity [9] of 0.8. The Affinity [10] was < 3.9, the Affinity [11] was 4.4 and the Cooperativity [12] was 2. The Affinity [13] was 3.9, the Cooperativity [14] was 0.8 and the Affinity [15] was 4.1. For the same compound, the Affinity [16] was < 4.1.

`CC[N+]12CC[C@@]34c5ccccc5N5C(=O)C[C@@H]6OCC=C(C1)[C@H](C[C@@H]32)[C@@H]6[C@H]54` (stereo not given in full) was tested, and the Affinity [1] was < 4.5, the Cooperativity [2] was 0.8 and the Cooperativity [3] was > 2. The Cooperativity [4] was 0.8, the Affinity [5] was 4.3 and the Cooperativity [6] was > 2. For the same compound, the Affinity [7] was 4.6, the Cooperativity [8] was 1.19 and the Cooperativity [9] was < 0.2. For the same compound, the Affinity [10] was 4.2, the Affinity [11] was 5.2 and the Cooperativity [12] was 2. The Affinity [13] was 4.2, the Cooperativity [14] was < 0.2 and the Affinity [15] was 4.9. The Affinity [16] was 4.7.
